From ChEMBL document CHEMBL1122509, “(1,3-Dialkyl-5-amino-1H-pyrazol-4-yl)arylmethanones. A series of novel central nervous system depressants” (1984) come the findings set out here.

For one test, the system named is Rattus norvegicus. Description: Evaluated for anticonvulsant activity to protect all rats tested, when administered subcutaneously. Type of test: functional.
The species named for test [1] is Mus musculus. Description: Central nervous system depressant activity. It counts as functional. The method, boiled down: (§1)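 Male albino Webster mice, 20–26 g, groups of five, given ip doses of 250, 125, 63 mg/kg and lower until no effect was seen. Doses were calculated as active component and given in 0.9% saline or 100% propylene glycol. Observers scored motor activity, ataxia, depression, reflexes, posture, muscle tone and responses to noise, touch, restraint and transfer over 15–60 min. Survivors were held 24 h for a provisional acute toxicity level.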

Test [2] deals with Mus musculus. As to the kind of experiment: Compound was evaluated for the inhibition of Locomotion-Screen falloff test, at dose (mg/Kg) = 10; 31-59%. It counts as functional. The method, boiled down:
(§2)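 Unfasted male Swiss–Webster mice, 20–30 g, nine per dose in three groups of three, received 10, 30 or 100 mg/kg ip as parent compound in 0.2% methocel, 1 h before testing; controls got methocel. Screen test: percent of mice falling from a screen inverted 180° during 60 s. Then locomotion was read by actophotometer over 1 h as percent inhibition versus vehicle. Graded bands: 60–100% = A.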

Test [3] has as its system Mus musculus. Description: Compound was evaluated for the inhibition of Locomotion-Screen falloff test, at dose (mg/Kg) = 100; 60-100%. Type of test: functional. The method, boiled down: as §2
Test [4] concerns Mus musculus. Description: Compound was evaluated for the inhibition of Locomotion-Screen falloff test, at dose (mg/Kg) = 30; 0-30%. It counts as functional. Summed up:
as §2

In test [5] the test system is Mus musculus. As to the kind of experiment: Compound was evaluated for the inhibition of Locomotion-Screen falloff test, at dose (mg/Kg) = 10; 0-30%. Type of test: functional. The method, boiled down:
as §2

For test [6], the system named is Mus musculus. As to the kind of experiment: Compound was evaluated for the inhibition of Locomotion-Screen falloff test, at dose (mg/Kg) = 100; 31-59%. Type of test: functional. Summed up: as §2
Test [7] concerns Mus musculus. As to the kind of experiment: Compound was evaluated for the inhibition of Locomotion-Screen falloff test, at dose (mg/Kg) = 10; 60-100%. Type of test: functional. Summed up: as §2
Test [8] has as its system Mus musculus. As to the kind of experiment: Compound was evaluated for the inhibition of Locomotion-Screen falloff test, at dose (mg/Kg) = 10. Type of test: functional. The method, boiled down: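 Swiss-Webster male mice (20–30 g, unfasted), 9 per dose in three groups of three; 10 mg/kg ip in 0.2% methocel, dosed as parent compound, 1 h before testing; methocel-injected controls. Inverted wire screen (180° rotation, 60 s) scored as percent falling off. Then actophotometer counts over 1 h give percent inhibition versus vehicle; graded A = 60–100%.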

For test [9], the system named is Mus musculus. As to the kind of experiment: Compound was evaluated for the inhibition of Locomotion-Screen falloff test, at dose (mg/Kg) = 30; 31-59%. It counts as functional. The method, boiled down: as §2
Test [10] relates to Mus musculus. Description: Compound was evaluated for the inhibition of Locomotion-Screen falloff test by ip route. It counts as functional. Summed up: as §2
Test [11] deals with Mus musculus. As to the kind of experiment: Compound was evaluated for the inhibition of Locomotion-Screen falloff test, at dose (mg/Kg) = 30; 60-100%. It counts as functional. Summed up: as §2
Test [12] has as its system Mus musculus. As to the kind of experiment: Compound was evaluated for central nervous system depressant activity at 250 mg/kg; c=Quiet at 250 mg/kg. It counts as functional, organism-based. Summed up:
as §1

As to `CCCn1nc(C)c(C(=O)c2ccccc2Br)c1N`, the Activity is 32 mg/kg in the test on Rattus norvegicus and 8 mg/kg in the test listed under Mus musculus [1].

Take `CCc1nn(C)c(N)c1C(=O)c1cccc(F)c1`: the figures for the Activity in the test on Rattus norvegicus and in the test listed under Mus musculus [1] were 500 mg/kg and 63 mg/kg, respectively.

Consider `CCCn1nc(C)c(C(=O)c2cccc(OC)c2Cl)c1N`, for which the Activity in the test with Rattus norvegicus came to 63 mg/kg; in the test listed under Mus musculus [1], 16 mg/kg.

The compound `CCCCc1nn(C)c(N)c1C(=O)c1ccccc1Cl` showed an Activity in the test with Rattus norvegicus of 125 mg/kg.

On to `CCCn1nc(C)c(C(=O)c2ccc(Cl)cc2)c1N`, for which the results for the Activity in the test with Rattus norvegicus and in the test listed under Mus musculus [1] were 32 mg/kg and 16 mg/kg, respectively.

Regarding `Cc1ccccc1C(=O)c1c(C)nn(C)c1N`, the Activity amounted to 125 mg/kg in the test on Rattus norvegicus and 32 mg/kg in the test listed under Mus musculus [1]. For the same compound, the Inhibition (usually the share of the control response that was lost under treatment) with Mus musculus [2] is 31%; with Mus musculus [3] it was 60%; with Mus musculus [4] it was 0%.

Turning to `Cn1nc(-c2ccccc2)c(C(=O)c2ccccc2Cl)c1N`, the Activity in the test listed under Mus musculus [1] was 250 mg/kg.

In the case of `Cc1nn(C)c(N)c1C(=O)c1ccsc1`, in the test listed under Mus musculus [1], the Activity turned out to be 16 mg/kg.

Turning to `Cc1nn(C)c(N)c1C(=O)c1ccc(Cl)cc1`, the Activity in the test with Rattus norvegicus and in the test listed under Mus musculus [1] was 125 mg/kg each time. Besides, the values for the Inhibition in the test on Mus musculus [5], in the test with Mus musculus [3] and in the test with Mus musculus [4] were 0%, 60% and 0%, respectively.

Take `CCCn1nc(C)c(C(=O)c2ccccc2C)c1N`: the Activity came to 63 mg/kg with Rattus norvegicus and 16 mg/kg in the test filed under Mus musculus [1].

Regarding `CCc1nn(C)c(N)c1C(=O)c1ccccc1Cl`, the Activity in the test on Rattus norvegicus was determined as 500 mg/kg; in the test filed under Mus musculus [1] it was 63 mg/kg.

Turning to `CCCCn1nc(C)c(C(=O)c2cccc(Cl)c2)c1N`, the Activity is 500 mg/kg in the test on Rattus norvegicus and 32 mg/kg in the test listed under Mus musculus [1].

In the case of `CCn1nc(C)c(C(=O)c2ccccc2Cl)c1N`, the results for the Activity in the test on Rattus norvegicus and in the test listed under Mus musculus [1] were 16 mg/kg and 32 mg/kg, respectively.

`Cc1nn(C)c(N)c1C(=O)c1cccc(C(F)(F)F)c1`: the Activity was 125 mg/kg with Rattus norvegicus and 4 mg/kg in the test listed under Mus musculus [1]. Moreover, the Inhibition is 0% with Mus musculus [5], 31% in the test with Mus musculus [6] and 0% in the test with Mus musculus [4].

Consider `CC(C)c1nn(C)c(N)c1C(=O)c1ccccc1Cl`, for which the Activity in the test filed under Mus musculus [1] came to 63 mg/kg.

As for `Cc1nn(C)c(N)c1C(=O)c1ccccc1Br`, the Activity in the test on Rattus norvegicus was determined as 125 mg/kg; in the test filed under Mus musculus [1] it was 63 mg/kg. The results for the Inhibition with Mus musculus [6], in the test with Mus musculus [2] and in the test on Mus musculus [4] were 31%, 31% and 0%, respectively.

Take `CCCn1nc(C)c(C(=O)c2cccs2)c1N`: the figures for the Activity in the test with Rattus norvegicus and in the test filed under Mus musculus [1] were 125 mg/kg and 250 mg/kg, respectively.

In the case of `Cc1nn(C)c(N)c1C(=O)c1ccccc1Cl`, the Activity was 125 mg/kg in the test with Rattus norvegicus and 63 mg/kg in the test filed under Mus musculus [1]. Besides, the Inhibition with Mus musculus [5] came to 0%; in the test with Mus musculus [3] it was 60%; in the test with Mus musculus [4], 0%.

In the test filed under Mus musculus [1], `Cc1nn(-c2ccccc2)c(N)c1C(=O)c1ccccc1Cl` came in with an Activity of 250 mg/kg.

As for `Cc1nn(C)c(N)c1C(=O)c1cccc(Cl)c1`, the Activity in the test with Rattus norvegicus was 63 mg/kg; in the test listed under Mus musculus [1], 125 mg/kg. Moreover, the Inhibition is 0% in the test with Mus musculus [5], 31% with Mus musculus [6] and 0% in the test on Mus musculus [4].

For `COc1cccc(C(=O)c2c(C)nn(C)c2N)c1Cl`, the Activity in the test with Rattus norvegicus was 250 mg/kg; in the test listed under Mus musculus [1] it was 32 mg/kg.

Take `Cc1nn(C(C)C)c(N)c1C(=O)c1ccccc1Cl`: the Activity with Rattus norvegicus turned out to be 500 mg/kg; in the test listed under Mus musculus [1] it was 63 mg/kg.

`O=c1[nH]c2ccccc2n1C1CCN(CCCC(c2ccc(F)cc2)c2ccc(F)cc2)CC1` [PIMOZIDE] gave an Inhibition in the test on Mus musculus [7] of 60%. It took a dose of 5.9 mg/kg to reach the 50% effect level with Mus musculus [8] (ED50).

In the case of `Cc1nn(C)c(N)c1C(=O)c1ccccc1C(F)(F)F`, the results for the Activity in the test on Rattus norvegicus and in the test filed under Mus musculus [1] were 250 mg/kg and 125 mg/kg, respectively. For the same compound, the Inhibition was 0% in the test on Mus musculus [5], 31% with Mus musculus [9] and 60% with Mus musculus [3].

As to `CCCc1nn(C)c(N)c1C(=O)c1ccccc1Cl`, the Activity with Rattus norvegicus came to 125 mg/kg; in the test filed under Mus musculus [1], 32 mg/kg.

Compound `CSc1ccc2c(c1)N(CCC1CCCCN1C)c1ccccc1S2` (configuration not stated) [THIORIDAZINE] returned an Inhibition in the test on Mus musculus [7] of 60%. Also, the median effective dose (ED50) (in general, the dose that gives a 50% effect, or the effect in half of the subjects) in the test on Mus musculus [10] was 2.9 mg/kg.

With `CCCn1nc(C)c(C(=O)c2ccccc2OC)c1N`, the Activity in the test with Rattus norvegicus came to 125 mg/kg; in the test listed under Mus musculus [1], 16 mg/kg.

For the compound `Cc1nn(C)c(N)c1C(=O)c1ccccc1F`, the Activity was determined as 250 mg/kg in the test on Rattus norvegicus and 32 mg/kg in the test filed under Mus musculus [1]. In addition, the Inhibition in the test with Mus musculus [7] and with Mus musculus [11] was 60% throughout. Further, the ED50 in the test on Mus musculus [10] is 9.4 mg/kg.

`Cc1nn(C)c(N)c1C(=O)c1cccs1`: the Inhibition is recorded as 0% in the test with Mus musculus [5], 60% in the test on Mus musculus [11] and 60% with Mus musculus [3]. For the same compound, the Activity in the test listed under Mus musculus [1] was found to be 8 mg/kg. The same compound came in with a 50% effective dose (ED50) in the test with Mus musculus [10] of 34.2 mg/kg.

For `CCCCn1nc(C)c(C(=O)c2ccccc2Cl)c1N`, the Activity with Rattus norvegicus was found to be 125 mg/kg; in the test listed under Mus musculus [1], 8 mg/kg.

`CCCn1nc(C)c(C(=O)c2ccccc2C(F)(F)F)c1N`: the values for the Activity in the test with Rattus norvegicus and in the test filed under Mus musculus [1] were 63 mg/kg and 8 mg/kg, respectively.

Take `CCc1nn(C)c(N)c1C(=O)c1ccccc1`: the Activity with Rattus norvegicus is 250 mg/kg; in the test filed under Mus musculus [1], 16 mg/kg. In addition, the values for the Inhibition in the test with Mus musculus [11], in the test with Mus musculus [6] and in the test with Mus musculus [2] were 60%, 31% and 31%, respectively.

As for `CCc1nn(C)c(N)c1C(=O)c1ccccc1F`, the Activity in the test on Rattus norvegicus worked out at 250 mg/kg; in the test listed under Mus musculus [1] it was 32 mg/kg. Moreover, the Inhibition is listed as 0% with Mus musculus [5], 31% with Mus musculus [6] and 0% with Mus musculus [4].

In the case of `Cc1nn(C)c(N)c1C(=O)c1ccccc1`, the Activity with Rattus norvegicus came out at 500 mg/kg; in the test listed under Mus musculus [1], 63 mg/kg. Moreover, the Inhibition with Mus musculus [5] is given as 0%; in the test on Mus musculus [9], 31%; in the test on Mus musculus [3] it was 60%.

Regarding `Cc1nn(C2CCCCC2)c(N)c1C(=O)c1ccccc1Cl`, the Activity entry with Mus musculus [12] is reported as “Quiet at 250mg/kg”.

Turning to `CCCn1nc(C)c(C(=O)c2ccccc2Cl)c1N`, the Activity with Rattus norvegicus was 32 mg/kg; in the test filed under Mus musculus [1] it was 8 mg/kg.

Turning to `COc1ccccc1C(=O)c1c(C)nn(C)c1N`, the figures for the Activity with Rattus norvegicus and in the test filed under Mus musculus [1] were 125 mg/kg and 32 mg/kg, respectively. The Inhibition is listed as 0% in the test with Mus musculus [5], 31% with Mus musculus [6] and 31% in the test on Mus musculus [9].
